# High-throughput results from PubChem BioAssay.
# sEH act = activators of human soluble epoxide hydrolase; purified human sEH enzymatic activity, activator screen; P34913; 91,000 tested, 0.04% active; activation, % at 2 µM; in the data active = activation above about 37%
# Target sequence (P34913 whole entry, looked up): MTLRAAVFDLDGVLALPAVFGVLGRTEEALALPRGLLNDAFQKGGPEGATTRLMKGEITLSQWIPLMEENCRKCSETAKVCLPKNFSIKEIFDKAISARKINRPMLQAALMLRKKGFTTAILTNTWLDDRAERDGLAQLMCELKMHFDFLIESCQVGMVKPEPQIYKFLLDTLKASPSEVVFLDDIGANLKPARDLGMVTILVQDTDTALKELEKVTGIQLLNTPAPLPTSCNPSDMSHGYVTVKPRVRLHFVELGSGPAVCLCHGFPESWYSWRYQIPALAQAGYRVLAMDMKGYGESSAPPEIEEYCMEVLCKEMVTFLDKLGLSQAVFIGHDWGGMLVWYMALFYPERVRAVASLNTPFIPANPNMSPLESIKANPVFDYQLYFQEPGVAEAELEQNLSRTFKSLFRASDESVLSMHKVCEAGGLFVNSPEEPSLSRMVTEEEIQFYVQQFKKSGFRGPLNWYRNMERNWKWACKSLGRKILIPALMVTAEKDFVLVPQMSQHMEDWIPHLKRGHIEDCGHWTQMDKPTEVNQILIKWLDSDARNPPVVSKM
# ERb SRC1 inh = ER-beta (human) coactivator binding inhibition; Q92731; TR-FRET ER-beta LBD / SRC1-Cy5 peptide binding; receptor agonist-loaded with 1 µM estradiol; inhibition, % at 25.6 µM; 86,000 tested, 1.3% active; AID 633;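 active = compounds whose percent inhibition of the receptor-coactivator binding signal exceeds about 50% in the single-dose screen, limit read from the data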;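 note: 0% = receptor plus peptide wells without compound and 100% = peptide-only wells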
# sEH inh = soluble epoxide hydrolase (human) inhibition | inhibition, % at 2 µM | 91,000 tested, 0.34% active | recombinant human sEH enzymatic activity assay; in the data active = inhibition above about 80%
# ERa coact inh = blocks coactivator binding to human estrogen receptor alpha; inhibition, % at 25.6 µM; 86,000 tested, 1.7% active; P03372; AID 629; TR-FRET ER-alpha LBD / SRC-1 peptide, estradiol-bound; in the data active = inhibition above about 50%;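 note: 0% = receptor plus peptide control and 100% = peptide only without receptor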
# HIV Rev-RRE inh = disrupts HIV-1 Rev binding to RRE RNA. AID 704. 97,000 tested, 0.79% active. inhibition, % at 8 µM. Rev peptide-RRE RNA binding, FRET. P05866;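 active = inhibition above the screen-wide mean plus 3 SD, cut at about 35% in these data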;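 note: 0% = median DMSO wells and 100% = median Neomycin B control wells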
#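 Probe or stimulus: fluorescein-Rev peptide as binding partner; assay system: Cy5-tagged RRE RNA duplex with fluorescein-tagged Rev peptide; timing: 5 min compound–RNA preincubation, then 15 min with peptide, 25 °C; medium: HEPES pH 7.5 buffer with KCl, MgCl2, NaCl and EDTA; signal: fluorescein-to-Cy5 FRET, 480 nm excitation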
# ERa coact pot = enhances coactivator binding to human estrogen receptor alpha. 86,000 tested, 1.3% active. P03372. TR-FRET ERalpha-LBD/SRC-Cy5 coactivator binding, 2 h; 100 = basal binding, no effect. coactivator binding (% of control), % at 25.6 µM; in the data active = activity above about 200%;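 note: binding measured in presence of low estradiol as agonist stimulus; 0% = peptide alone without receptor and 100% = receptor with peptide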
# * hit, by the source's call; / = no result shown; + = active, no number; [ ] = dose if it differs, or a comment. Shown are actives, neighbours in structure and some others; about 3.5% of the full set was active somewhere.
SMILES,sEH act,ERb SRC1 inh,sEH inh,ERa coact inh,HIV Rev-RRE inh,ERa coact pot
Cc1ccc(NC(=O)CN(C)c2ccc(S(=O)(=O)N3CCN(C)CC3)cn2)cc1,10,5,-7,-66,4,481*[fluorescence artefact?]
O=C(COC(=O)Cc1cccs1)Nc1ccc(F)c(F)c1F,4,11,-2,7,0,123
Cc1ccc2c(c1)[nH]c1c(=O)n(CCN3CCNCC3)cnc12,14,4,-15,6,1,117
CCn1cc(S(=O)(=O)CC(=O)Nc2ccc(C)cc2)c2ccccc21,/,2,/,-5,6,85
O=C(NCCCO)c1nc2ccccc2s1,10,-9,-8,-3,6,101
COc1cc(-c2c(C#N)c(N)nc3c2CCCC3)ccc1O,-5,1,3,5,-4,95
CCOC(=O)CCn1cc(F)c(=O)n(Cc2ccccc2)c1=O,-1,2,1,-5,2,238*[fluorescence artefact?]
N#CC1=C(N)OC2=C(C(=O)CCC2)C1CCc1ccccc1 (configuration not stated),6,8,-4,100*[fluorescence artefact?],9,90
N#C/C(=C\c1c(N2CCC(C(N)=O)CC2)nc2ccccn2c1=O)S(=O)(=O)c1ccccc1,-1,53*,1,23,4,94
CC(C)N1CCc2c(sc(N)c2C#N)C1,/,37,/,28,/,73
CCOC(=O)c1ccc(CSc2nnc(N)s2)cc1,-3,11,2,13,2,68
Cc1[nH]n(-c2ccccc2)c(=O)c1C(c1ccc(O)c([N+](=O)[O-])c1)c1c(C)[nH]n(-c2ccccc2)c1=O,17,/,-21,/,-1,/
Cc1sc(NC(=O)c2sc3nc4c(C)cccc4cc3c2N)c(C#N)c1C,-4,/,3,/,101*[fluorescence artefact?],/
Cc1ccc(CC2CC(=O)N(c3cc(C)on3)C2=O)cc1 (configuration not stated),/,-15,/,-10,-1,201*[fluorescence artefact?]
CCC(=O)Nc1nonc1-c1nc2ccccc2n1N(C(=O)CC)C(=O)CC,/,50,/,59*,13,59
Cc1nc(SCC(=O)Nc2c(C)nn(C)c2C)c2cnn(-c3ccccc3)c2n1,3,-16,-2,2,-2,128
COCCOC(=O)c1c(C)oc2ccc(OC(=O)c3cccs3)cc12,/,1,/,-7,6,106
Cc1cccc2cc3c(N)c(C#N)sc3nc12,-4,/,1,/,35,/
CCOC(=O)c1ccc(Nc2nnc(C(C)(C)C)c(=O)[nH]2)cc1,-11,5,11,3,1,121
O=S(=O)(NCc1cn2ccccc2n1)c1cc(F)ccc1F,-4,-9,8,2,4,183
COc1ccc(NC(=O)CSc2nc3c(c(-c4cccs4)c2C#N)CN(C)CC3)cc1OC,-6,/,8,/,63*,/
Cc1ccc(Cn2ccc(=O)c(Cc3c(Cl)cccc3Cl)c2C)cc1,-90,/,90*,/,7,/
CC(=O)Nc1ccccc1NS(=O)(=O)c1ccc(Cl)cc1,9,-5,-11,-4,8,100
N#C/C(=C/c1ccc(Sc2nc3ccccc3[nH]2)o1)c1cccc(F)c1,7,4,-11,6,16,90
CC(=O)c1cccc(NC(=O)CN(c2ccccc2)S(C)(=O)=O)c1,/,48,/,28,/,711*[fluorescence artefact?]
SMILES,sEH act,ERb SRC1 inh,sEH inh,ERa coact inh,HIV Rev-RRE inh,ERa coact pot
Cc1ccc(-c2noc(CSc3nnc(Cc4ccccc4)n3-c3cccc(C)c3)n2)cc1,13,0,-15,-5,7,76
CC(=O)c1c(C)[nH]c(C(=O)OCC(=O)NCCc2ccc(Cl)cc2)c1C,-10,-2,12,0,11,88
O=C(Nc1ccc(O)cc1C(=O)O)c1ccc2c(c1)C(=O)N(Cc1ccco1)C2=O,-2,54*,4,49,2,34
CN(C)c1ccc(N2CN=C3SCC(=O)N3C2)cc1,15,86*[fluorescence artefact?],-12,20,-10,92
CSc1ccccc1N1CCN(C(=O)Nc2ccc3c(c2)NC(=O)CO3)CC1,-34,/,34,/,-2,/
CCOC(=O)c1c(NC(=O)CSc2nc3c(c(=O)n(C)c(=O)n3C)n2CC)sc(C)c1C,/,7,/,11,/,133
CCOc1ccc(-c2nn(-c3ccccc3)cc2/C=C2\SC(=S)N(C3CCS(=O)(=O)C3)C2=O)cc1 (configuration not stated),-14,-3,16,1,12,115
Oc1c(Cl)cc(Cl)cc1Sc1cc(Cl)cc(Cl)c1O,/,93*,/,97*,/,10
CCc1nc(SCC(=O)N2CCCc3ccccc32)c2oc3ccccc3c2n1,10,10,-10,5,-1,134
Cc1cc(C(=O)CSc2nc3ccccc3c(=O)n2C)c(C)n1Cc1ccc2c(c1)OCO2,/,-7,/,-23,9,+[fluorescence artefact?]
Cn1c(NCC(O)c2ccccc2)nc2c1c(=O)n(Cc1ccc(Cl)c(Cl)c1)c(=O)n2C (configuration not stated),-10,-15,10,-25,-1,93
Cc1ccc2c(CC(=O)OCc3csc(C)n3)coc2c1,-2,5,6,4,1,115
Cc1ccc(C(C)C)c(OCC(O)CN2CC(C)OC(C)C2)c1 (configuration not stated),20,51*[fluorescence artefact?],-21,-2,5,97
COc1ccc(-c2noc(CSc3nnc(Cc4ccccc4)n3-c3cccc(C)c3)n2)cc1OC,6,-1,-9,2,-1,+[fluorescence artefact?]
CSc1nncc(-c2ccc(F)cc2)n1,4,-7,-3,-2,3,110
COc1ccc2c(c1)c(=O)oc1cc(OCC(=O)N3CCc4ccccc4C3)ccc12,-1,62*,3,71*[fluorescence artefact?],-16,237*[fluorescence artefact?]
COc1ccccc1C(=O)N1CCN(C2CCN(Cc3ccccc3)CC2)CC1,0,3,1,-7,-1,119
CN1CCCc2cc3c(C(F)(F)F)cc(=O)oc3nc21,-2,-4,5,-5,71*,134
COc1cccc(-n2nnc3c(=O)n(Cc4cccc(F)c4)cnc32)c1,2,17,-2,19,7,269*
O=C(NCC(=O)N(Cc1cccs1)C(C(=O)NC1CCCC1)c1ccncc1)c1ccco1 (configuration not stated),20,9,-20,99*[fluorescence artefact?],2,75
CC(=O)Nc1nonc1-c1nc2ccccc2n1CCC(C)C,-3,2,1,10,14,99
Cc1c(C(=O)Nc2ccc(-n3cnnn3)cc2)oc2ccccc12,-4,65*[fluorescence artefact?],5,76*[fluorescence artefact?],4,199
